Assay results from ChEMBL document CHEMBL1165885, “Synthesis and cyclooxygenase inhibitory activities of some N-acylhydrazone derivatives of isoxazolo[4,5-d]pyridazin-4(5H)-ones” (Eur J Med Chem, 2010).

target: T1, Prostaglandin G/H synthase 1 (Ovis aries) (UniProt P05979); experiment: Inhibition of sheep COX1 assessed as PGE2 level at 50 uM by ELISA
T1 sequence (whole entry): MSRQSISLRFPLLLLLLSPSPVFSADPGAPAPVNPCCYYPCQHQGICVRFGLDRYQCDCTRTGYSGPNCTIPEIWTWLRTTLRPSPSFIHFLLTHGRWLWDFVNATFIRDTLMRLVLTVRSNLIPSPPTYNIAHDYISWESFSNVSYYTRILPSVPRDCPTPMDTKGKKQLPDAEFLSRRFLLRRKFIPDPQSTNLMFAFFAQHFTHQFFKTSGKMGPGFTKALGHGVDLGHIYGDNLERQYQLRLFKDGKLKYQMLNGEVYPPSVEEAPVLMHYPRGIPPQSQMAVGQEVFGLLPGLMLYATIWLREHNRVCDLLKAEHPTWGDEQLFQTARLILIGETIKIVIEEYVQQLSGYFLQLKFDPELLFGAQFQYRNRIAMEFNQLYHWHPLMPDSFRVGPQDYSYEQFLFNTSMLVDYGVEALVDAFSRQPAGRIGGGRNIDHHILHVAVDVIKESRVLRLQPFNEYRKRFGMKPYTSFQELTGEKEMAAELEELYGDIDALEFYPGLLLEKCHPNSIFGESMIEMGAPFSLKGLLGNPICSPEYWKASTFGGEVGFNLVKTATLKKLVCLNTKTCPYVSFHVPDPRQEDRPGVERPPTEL
How it was run: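 Ovine COX-1 preincubated 10 min at 37 °C in 100 mM Tris-HCl pH 8.0 with 1 µM heme. Compounds in DMSO, diluted in 100 mM potassium phosphate pH 7.4. Arachidonic acid added to 100 uM final; stopped after 2 min with 1 M HCl. PGE2 measured by competitive ELISA with AChE tracer and Ellman's reagent at 412 nm against a PGE2 standard curve. Expressed as % of solvent control; duplicate, two independent experiments.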

**Q.** With `Cc1ccccc1/C=N\NC(=O)Cn1nc(Cc2ccccc2)c2onc(C)c2c1=O` as the compound, how does the inhibition read?
**A.** 46.9%

**Q.** With `Cc1noc2c(Cc3ccccc3)nn(CC(=O)N/N=C\c3ccccc3C(F)(F)F)c(=O)c12` as the compound, how does the inhibition read?
**A.** 51%

**Q.** `Cc1noc2c(Cc3ccccc3)nn(CC(=O)N/N=C\c3ccc([N+](=O)[O-])cc3)c(=O)c12` was tested. Which inhibition did it give?
**A.** 40.7%

**Q.** For `Cc1noc2c(Cc3ccccc3)nn(CC(=O)N/N=C\c3ccc(F)cc3)c(=O)c12`, which inhibition is on record?
**A.** 54%

**Q.** For `Cc1noc2c(Cc3ccccc3)nn(CC(=O)N/N=C\c3ccccc3F)c(=O)c12`, which inhibition is on record?
**A.** 41.8%

**Q.** For `COc1ccc2c(c1)c(CC(=O)O)c(C)n2C(=O)c1ccc(Cl)cc1`, which inhibition is on record?
**A.** 78%

**Q.** Which inhibition does the source give for `Cc1noc2c(Cc3ccccc3)nn(CC(=O)N/N=C\c3cccc(Br)c3)c(=O)c12` here?
**A.** 42.9%

**Q.** How did the inhibition turn out when `COc1ccccc1/C=N\NC(=O)Cn1nc(Cc2ccccc2)c2onc(C)c2c1=O` was run?
**A.** 65%

**Q.** Which inhibition does the source give for `COc1cccc(/C=N\NC(=O)Cn2nc(Cc3ccccc3)c3onc(C)c3c2=O)c1` here?
**A.** 55.2%

**Q.** Which inhibition does the source give for `Cc1noc2c(Cc3ccccc3)nn(CC(=O)N/N=C\c3cccc(F)c3)c(=O)c12` here?
**A.** 83%

**Q.** `Cc1noc2c(Cc3ccccc3)nn(CC(=O)N/N=C\c3ccc(Br)cc3)c(=O)c12` was tested. Which inhibition did it give?
**A.** 50.6%

**Q.** How did the inhibition turn out when `Cc1noc2c(Cc3ccccc3)nn(CC(=O)N/N=C\c3ccccc3Cl)c(=O)c12` was run?
**A.** 52.8%

**Q.** How did the inhibition turn out when `Cc1noc2c(Cc3ccccc3)nn(CC(=O)N/N=C\c3ccccc3Br)c(=O)c12` was run?
**A.** 52.8%

**Q.** For `Cc1noc2c(Cc3ccccc3)nn(CC(=O)N/N=C\c3ccc(Cl)cc3)c(=O)c12`, which inhibition is on record?
**A.** 39.6%

**Q.** `Cc1noc2c(Cc3ccccc3)nn(CC(=O)N/N=C\c3ccc(C(F)(F)F)cc3)c(=O)c12` was tested. Which inhibition did it give?
**A.** 64%

**Q.** With `Cc1noc2c(Cc3ccccc3)nn(CC(=O)N/N=C\c3cccc([N+](=O)[O-])c3)c(=O)c12` as the compound, how does the inhibition read?
**A.** 39.6%

**Q.** How did the inhibition turn out when `Cc1noc2c(Cc3ccccc3)nn(CC(=O)N/N=C\c3cccc(C(F)(F)F)c3)c(=O)c12` was run?
**A.** 47.1%

**Q.** `Cc1noc2c(Cc3ccccc3)nn(CC(=O)N/N=C\c3cccc(Cl)c3)c(=O)c12` was tested. Which inhibition did it give?
**A.** 36.3%

**Q.** With `Cc1noc2c(Cc3ccccc3)nn(CC(=O)N/N=C\c3ccccc3[N+](=O)[O-])c(=O)c12` as the compound, how does the inhibition read?
**A.** 59%

**Q.** `COc1ccc(/C=N\NC(=O)Cn2nc(Cc3ccccc3)c3onc(C)c3c2=O)cc1` was tested. Which inhibition did it give?
**A.** 46.3%

**Q.** `Cc1cccc(/C=N\NC(=O)Cn2nc(Cc3ccccc3)c3onc(C)c3c2=O)c1` was tested. Which inhibition did it give?
**A.** 61%

**Q.** `Cc1ccc(/C=N\NC(=O)Cn2nc(Cc3ccccc3)c3onc(C)c3c2=O)cc1` was tested. Which inhibition did it give?
**A.** 62.1%

**Q.** `Cc1noc2c(Cc3ccccc3)nn(CC(=O)N/N=C\c3ccccc3)c(=O)c12` was tested. Which inhibition did it give?
**A.** 50.6%
